Shown are actives, neighbours in structure and some others; about 1.7% of the full set was active somewhere.
procasp7 counter – activates human procaspase-7, counter-screen for procaspase-3 activators | P55210 | recombinant procaspase-7, Ac-DEVD-pNA absorbance 405 nm; D23A/D198A/D206A triple mutant, cannot self-cleave; scale: DMSO 0, 5 µM enzyme 100 | activation, % at 8.5 µM | 330,000 tested, 0.093% active;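 active = percent activation above the screen-wide mean plus 3 SD, cut at about 25% in these data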
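signal = Epi-absorbance of released pNA at 405 nm, two timepoints | assay system = Uncleavable procaspase-7 mutant enzyme | reagent = Ac-DEVD-pNA substrate, 400 µM as added | times = 1 h enzyme–compound preincubation and 2 h substrate reaction, both 25 °C | benchmarks = low DMSO alone, high DMSO plus 5 µM PC-7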
VIM-2 inh – inhibitors of Pseudomonas aeruginosa VIM-2 metallo-beta-lactamase. purified VIM-2, nitrocefin hydrolysis, epi-absorbance fluorescence. inhibition, % at 5.6 µM. 290,000 tested, 0.89% active. AID 1527;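 active = inhibition above the mean of all tested compounds plus 3 SD, cutoff set per screening run, cut at about 7.5% in these data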;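 also: red hydrolysis product quenches plate fluorescence so inhibitors raise well fluorescence; 0% = enzyme with DMSO and 100% = DMSO without enzyme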
Neddylation inh – inhibitors of human cullin neddylation; P61081+Q13564; TR-FRET cullin neddylation, biochemical; calls only at 25 µM; 360,000 tested, 0.58% active; in the data active = inhibition above about 36%
Target sequence (P61081 whole entry, looked up): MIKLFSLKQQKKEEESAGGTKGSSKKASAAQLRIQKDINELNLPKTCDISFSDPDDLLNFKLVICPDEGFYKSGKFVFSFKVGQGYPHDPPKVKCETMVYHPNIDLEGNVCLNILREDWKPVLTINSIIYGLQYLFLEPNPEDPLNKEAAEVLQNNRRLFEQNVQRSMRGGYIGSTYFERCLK
Target sequence (Q13564 whole entry, looked up): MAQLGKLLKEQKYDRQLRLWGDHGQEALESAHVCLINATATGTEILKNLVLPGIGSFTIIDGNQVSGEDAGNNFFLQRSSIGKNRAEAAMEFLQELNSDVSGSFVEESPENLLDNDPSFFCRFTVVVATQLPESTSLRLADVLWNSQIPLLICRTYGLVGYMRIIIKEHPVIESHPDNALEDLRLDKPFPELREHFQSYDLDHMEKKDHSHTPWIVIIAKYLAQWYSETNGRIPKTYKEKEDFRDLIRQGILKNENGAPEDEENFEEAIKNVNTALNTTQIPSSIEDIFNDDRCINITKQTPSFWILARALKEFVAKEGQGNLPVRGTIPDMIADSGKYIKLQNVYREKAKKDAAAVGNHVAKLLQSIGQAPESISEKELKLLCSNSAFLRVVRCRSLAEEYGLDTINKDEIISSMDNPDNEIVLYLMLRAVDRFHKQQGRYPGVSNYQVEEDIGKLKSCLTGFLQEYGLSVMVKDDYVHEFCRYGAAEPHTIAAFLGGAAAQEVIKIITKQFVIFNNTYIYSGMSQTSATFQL
procasp3 activ – activators of human procaspase-3. recombinant procaspase-3 D3A, Ac-DEVD-pNA absorbance 405 nm. activation, % at 8.5 µM. 330,000 tested, 0.11% active. AID 463141;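 active = activation above the mean of all tested compounds plus 3 SD, cut at about 21% in these data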;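 also: 0% = DMSO alone and 100% = DMSO wells spiked with extra 5 µM PC-3 D3A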
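Evaluation: percent activation relative to control range; Material: Procaspase-3 D3A mutant, all three cleavage aspartates alanine; Compound: single dose, 8.5 µM nominal compound, 0.8% DMSO; Replication: one well per compound; Signal: absorbance at 405 nm, 0 and 120 min; Schedule: 1 h preincubation plus 2 h reaction at 25 °C.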
PolyA inhibitor – yeast polyadenylation inhibition; S. cerevisiae SKY197-pL101 polyadenylation reporter, beta-gal luminescence; efflux-impaired pdr1/pdr3 knockout yeast; score 100 = 6 SD above DMSO; AID 1875; 300,000 tested, 0.02% active; activity score, % at 12 µM;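 active = lowest replicate activity score at least 50, where 100 means six control SD above control mean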;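 also: yeast exposed to compound for 9 h at 30 °C; higher score means more reporter readthrough which indicates perturbed polyadenylation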
IMP-1 inh-1 – blocks Pseudomonas aeruginosa IMP-1 metallo-beta-lactamase | purified IMP-1, nitrocefin hydrolysis, epi-absorbance fluorescence | inhibition, % at 5.6 µM | 290,000 tested, 0.45% active;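 active = inhibition above the mean plus 3 SD of all compounds in the same screening run, cut at about 4.5% in these data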;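 also: 0% = IMP-1 with DMSO and 100% = DMSO wells lacking enzyme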
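System: Purified recombinant IMP-1 metallo-beta-lactamase enzyme | Measured by: Fluorescence quenching readout, ex 480/em 530 nm | Replication: Singlicate | Incubation: 15 min preincubation plus 25 min reaction at 25 °C | Evaluation: Percent inhibition from optical density relative to buffer-blank wells | Benchmarks: DMSO with and without IMP-1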
IMP-1 inh-2 – blocks IMP-1 metallo-beta-lactamase in VIM-2 selectivity screen; shares compounds with VIM-2 inh; purified IMP-1, nitrocefin hydrolysis, epi-absorbance fluorescence; inhibition, % at 5.6 µM; 1,300 tested, under 10 active; call rule not given here;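 also: 0% = enzyme with vehicle and 100% = vehicle without enzyme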
VIM-2 FRET ctr – inhibits VIM-2 in FRET assay to exclude epi-absorbance artifacts; 1,300 tested, 23% active; inhibition, % at 5.6 µM; purified VIM-2, CCF2 FRET substrate hydrolysis; shares compounds with VIM-2 inh;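 active = inhibition above the mean of all tested compounds plus 3 SD, cut at about 19% in these data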;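 also: 0% = VIM-2 plus DMSO and 100% = no enzyme wells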
TEM-1 counter – TEM-1 inhibition, counter-screen for VIM-2 inhibitors; Purified TEM-1, nitrocefin hydrolysis, epi-absorbance fluorescence; 1,300 tested, 3% active; shares compounds with VIM-2 inh; AID 1866; inhibition, % at 5.6 µM;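 active = inhibition above that campaign's mean inhibition plus 3 SD, cut at about 0.46% in these data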;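 also: 0% = TEM-1 with DMSO and 100% = TEM-1 with 100 µM potassium clavulanate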
VIM-2 inh conf – confirmation of P. aeruginosa VIM-2 metallo-beta-lactamase inhibitors | shares compounds with VIM-2 inh | 1,300 tested, 96% active | purified VIM-2, nitrocefin hydrolysis, epi-absorbance | AID 2187 | inhibition, % at 5.6 µM;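 active = inhibition of the VIM-2 beta-lactamase enzyme above about 11% from the earlier first-round screen, limit read from the data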;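 also: 0% = VIM-2 with DMSO and 100% = buffer wells without enzyme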
* marks the source's active call; other numbers are inactive results; i = inactive; . = no result shown.

SMILES	procasp7 counter	VIM-2 inh	Neddylation inh	procasp3 activ	PolyA inhibitor	IMP-1 inh-1	IMP-1 inh-2	VIM-2 FRET ctr	TEM-1 counter	VIM-2 inh conf
COc1ccccc1C(=O)Nc1c2c(nn1-c1ccc([N+](=O)[O-])cc1)CS(=O)(=O)C2	2	1	i	-2	-11	-3	.	.	.	.
COc1ccc2nc3cc(Cl)ccc3c(Nc3cc(CN4CCCC4)c(O)c(CN4CCCC4)c3)c2n1	-10	21*	i	-9	10	-6	-5	-12	-10	33*
NS(=O)(=O)c1ccc(NC(=S)NC(=O)c2ccc(Br)o2)cc1	-12	-3	i	-7	25	-4	.	.	.	.
O=C1OC(c2ccccc2)=N/C1=C\C=C\c1ccccc1[N+](=O)[O-]	-15	16*	i	-4	-4	3	-2	30*	-2	9.9*
CCCc1[nH]nc2c1C1(CCN(C(=O)OCc3ccccc3)CC1)C(C#N)=C(N)O2	-6	18*	i	3	-3	-2	-2	22*	0.5*	6
CN(C)c1ccc(C=C2SC(=S)NC2=O)cc1	.	.	i	.	.	.	.	.	.	.
Cc1cccn2c(=O)c3cc(C(=O)NCCc4ccccc4)c(=N)n(CCCn4ccnc4)c3nc12	-9	14*	.	-19	1	-1	-2	-39	-6	51*
Cc1cc(NCCCOC(C)C)n2c(nc3ccccc32)c1C#N	1	30*	.	2	1	0	-3	-15	-6	37*
c1ccc(Nc2c3c(nc4ccccc24)CCC3)cc1	9	-1	i	12	1	-2	.	.	.	.
CN(Cc1ccccc1)CC(O)COc1ccc(CNCc2nccn2C)cc1 (stereo unspecified)	3	12*	i	-5	4	-4	-4	-6	-4	14*
O=[N+]([O-])c1cc(CN2CCCC2)c2cccnc2c1O	-19	38*	i	-14	.	-5	-3	3	-6	44*
COc1cc(/C=N/NC(=O)C2CCN(CC(O)COCc3ccccc3)CC2)ccc1O (stereo unspecified)	2	3	i	-4	-15	1	.	.	.	.
CCCc1cc(=O)oc2c(C)c(OCC(=O)NC3CC(C)(C)NC(C)(C)C3)ccc12	8	7	i	-4	-8	-2	.	.	.	.
CCCCn1c(-c2nn(C)c(C)c2Cl)n[nH]c1=S	-5	36*	i	0	11	-3	-3	66*	-8	46*
Cc1sc2cc3c(c(C(=O)c4ccccc4)[n+]2c1C)-c1cccc2cccc-3c12	-11	6	.	-6	-51	-1	.	.	.	.
COc1ccc(C(=O)NC(=O)NC2(C(Cl)(Cl)Cl)OCCO2)cc1	4	-1	i	4	-2	0	.	.	.	.
CCOC(=O)c1[nH]c(C(=O)O)c(CCC(=O)OC)c1C	5	22*	i	-4	-12	1	1	49*	-5	32*
O=c1cc(-c2ccncc2)oc2c1ccc1ccccc12	-1	17*	.	-4	5	-4	-3	-1	-4	23*
COc1ccc(-c2nc(C#N)c(NCCCn3ccnc3)o2)cc1OC	1	17*	.	-1	11	0	-2	-15	-5	43*
CCC(C)Nc1cc(C)c(C#N)c2nc3ccccc3n12 (stereo unspecified)	-2	28*	.	0	9	-4	-4	-12	-8	38*
CCCC(=O)N1CCN(c2ccc(NC(=O)c3ccc(Br)o3)cc2)CC1	0	-5	i	3	5	-3	.	.	.	.
CC(=O)Nc1ccc2nsnc2c1	8	-1	i	10	-10	-3	.	.	.	.
CCCOc1ccc(NCC(=O)Nc2ccc(C)cc2C)cc1	5	1	i	-5	-2	0	.	.	.	.
CN1CCN(c2ccc(NC(=O)c3cc4ccccc4o3)cc2)CC1	-6	40*	i	2	-7	-3	-2	-2	-3	55*
COc1ccc(S(=O)(=O)Nc2cccc3c2O[C@H](CN(C)Cc2ccc(C(=O)O)cc2)[C@@H](C)CN([C@H](C)CO)C3=O)cc1	-6	.	i	2	.	.	.	.	.	.
SMILES	procasp7 counter	VIM-2 inh	Neddylation inh	procasp3 activ	PolyA inhibitor	IMP-1 inh-1	IMP-1 inh-2	VIM-2 FRET ctr	TEM-1 counter	VIM-2 inh conf
Cc1ccsc1-c1n[nH]c(=S)n1CC(C)C	-4	18*	i	-14	-16	-2	-3	40*	-7	28*
O=C(COc1ccc2c3c(c(=O)oc2c1)CCC3)NC1CCN(Cc2ccccc2)CC1	13	28*	i	3	-7	-1	-1	4	0.7*	39*
COc1ccccc1C(=O)COC(=O)c1cc(S(=O)(=O)N2CCCCC2)ccc1N1CCOCC1	1	.	i	-1	38	.	.	.	.	.
CN1CCN(c2ccccc2NC(=O)c2sc3ccccc3c2Cl)CC1	3	16*	i	0	-21	-2	-2	0	-7	39*
CCN1CCN(Cc2c(O)ccc3c2O/C(=C\c2ccccc2)C3=O)CC1	-6	30*	i	-15	2	-1	-1	3	-7	44*
Cc1cccc(-n2c(-c3ccncc3)n[nH]c2=S)c1C	-20	-1	i	-3	-3	-3	.	.	.	.
CN1CCN(S(=O)(=O)c2ccc(NC(=S)NC(=O)c3ccccc3)cc2)CC1	-21	34*	i	-7	-2	0	-2	-2	-6	63*
Cc1cc(NCC2CCCO2)n2c(nc3ccccc32)c1C#N (stereo unspecified)	3	13*	.	-6	6	-2	-2	-9	-4	38*
CCCc1cc(=O)oc2cc(C)cc(OC(C)C(=O)NCCCN3CCOCC3)c12 (stereo unspecified)	9	-1	.	5	-8	-4	.	.	.	.
CC1CC(C)CN(c2ccc([N+](=O)[O-])cc2-c2nn[nH]n2)C1 (stereo unspecified)	-9	33*	i	-24	-5	-4	-1	61*	2.3*	45*
Cc1cc(-c2nc(C)c(C(=O)NNC(=O)NC(C)C)s2)no1	-10	-4	i	-17	15	-1	.	.	.	.

Source: PubChem
